Measured values published in PubChem BioAssay.
Activity calls are given as the source filed them.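 Rule for the calls, unless noted: active = inhibition of the reporter signal at or above 50%; inactive = inhibition below 50%.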

Legend:
[1] = inhibitors of TNFa-induced NFkB p65 translocation, primary screen, imaging, HUVEC, MLSMR starter and 10KST1 sets (AID 438;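 active = inhibition above 20% together with a positive visual image hit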;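 note: compound added about 3h40 before a 20 min TNFalpha stimulation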;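 for inhibition: signal is the nuclear over cytoplasmic p65 intensity ratio per well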); details: HUVEC TNFa-induced p65 nuclear translocation; cell count: measured here: nuclei count (cytotoxicity indicator), at 2.08 µM; inhibition: at 2 µM, stronger effect = higher value, 0% TNFa-plus-vehicle, 100% no-TNFa wells
[2] = inhibitors of mutant huntingtin aggregation, primary screen, imaging, exon1htt(103Q)mCFP cells, high-content imaging (AID 483;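 active = visual image review flags a hit and inhibition of aggregation exceeds 20%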;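 note: compound exposure lasted 3 days before fixation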;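 for nuclei count: percent of the per-plate median nuclei count of sample wells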); details: exon1htt(103Q)mCFP cell line, aggregate imaging, at 2 µM; inhibition of aggregation: stronger effect = higher value; nuclei count: measured here: cell count, toxicity
[3] = inhibitors of E-selectin induction by TNFa, primary screen, imaging, HUVEC, immunofluorescence, MLSMR starter and 10KST1 sets (AID 487;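 active = visually confirmed hit in the image check and inhibition above 20%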;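 for inhibition: signal is fraction of cell area covered by stained E-selectin grains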;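 for nuclei count: 100% = median nuclei count of all wells on the same plate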); details: HUVEC TNFalpha-induced E-selectin immunofluorescence imaging, at 2 µM; inhibition: stronger effect = higher value; nuclei count: measured here: cell number, toxicity
[4] = molecular target: Voltage-gated potassium channel subunit beta-2 (Rattus norvegicus) (UniProt P62483); test: KvBeta enzyme negative modulators, primary screen, biochemical, NADPH fluorescence (AID 622;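 active = fluorescence slope higher than the sample average by over 3 SD, cut at about -0.22 in these data, passing the limit was not always enough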;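 note: slope of raw intensity against log time taken from 70 to 1610 s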); details: recombinant KvBeta, 4-cyanobenzaldehyde reduction, at 10 µM, stronger effect = higher value
[5] = molecular target: Voltage-gated potassium channel subunit beta-2 (Rattus norvegicus) (UniProt P62483); test: KvBeta positive modulators, primary screen, biochemical, NADPH fluorescence (AID 623;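 active = NADPH fluorescence slope more negative than the mean of all samples by about 3 SD, 99.7% confidence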;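 note: fluorescence intensity change per second fitted from 20 to 320 s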); details: Recombinant KvBeta, NADPH fluorescence decrease slope, 10 min; at 10 µM; stronger effect = lower value
[6] = molecular target: Muscarinic acetylcholine receptor M4 (Homo sapiens) (UniProt P08173); test: compounds altering M4/GIRK thallium flux, either direction, primary screen, M4 allosteric agonist project, cell-based, HEK293 M4/GIRK, BTC-AM (AID 625;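 active = fluorescence slope after compound addition differing from the mean of all tested samples at 99.7% confidence, mostly higher but some lower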;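 note: thallium influx through GIRK channels coupled to M4 in HEK293 cells with BTC-AM dye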); details: at 10 µM, actives lie on both sides
Summary of the method: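 System: HEK293 cells with M4 receptor and GIRK channels | Incubation: Cells overnight at 37 °C, BTC-AM loading 1 h, reads 2 min total | Technique: Kinetic BTC-AM fluorescence sampled at 1 Hz, 10 s pre-addition baseline | Measure: Post-addition slope, 15–24 s, of baseline-normalized fluorescence | Control set: Carbachol positive, DMSO negative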

[7] = inhibitors of Sendai virus-induced IRF3 signaling, primary screen, TLR/RLR signaling modifier project, cell-based, Sendai virus stimulus, luciferase, 10K MLSCN set (AID 602276;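 active = inhibition at or above 50% at 10 µM; inactive = inhibition below 50%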;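 note: firefly luciferase from ISG56 promoter only with Renilla not read in this screen; 0% = Sendai virus plus DMSO and 100% = medium plus DMSO without virus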); details: HEK293 RL24 IRF3 luciferase reporter, at 10 µM, stronger effect = higher value
[8] = inhibitors of poly I:C-induced TLR3 signaling, primary screen, cell-based, poly I:C stimulus, luciferase, 10K MLSCN set (AID 602277); details: HEK293-TLR3 RL24 IRF3 luciferase reporter, at 10 µM, stronger effect = higher value

Voltage-gated potassium channel subunit beta-2 (Rattus norvegicus), sequence (P62483 whole entry, looked up): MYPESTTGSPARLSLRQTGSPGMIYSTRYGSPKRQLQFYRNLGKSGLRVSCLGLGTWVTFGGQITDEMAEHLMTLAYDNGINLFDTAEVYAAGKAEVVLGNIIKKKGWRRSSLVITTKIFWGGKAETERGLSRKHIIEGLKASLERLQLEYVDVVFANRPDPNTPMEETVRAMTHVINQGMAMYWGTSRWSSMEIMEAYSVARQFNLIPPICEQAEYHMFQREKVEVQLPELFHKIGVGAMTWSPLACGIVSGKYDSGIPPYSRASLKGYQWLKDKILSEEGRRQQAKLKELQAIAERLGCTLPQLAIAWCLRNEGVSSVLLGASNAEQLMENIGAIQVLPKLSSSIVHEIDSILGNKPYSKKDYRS
Muscarinic acetylcholine receptor M4 (Homo sapiens), sequence (P08173 whole entry, looked up): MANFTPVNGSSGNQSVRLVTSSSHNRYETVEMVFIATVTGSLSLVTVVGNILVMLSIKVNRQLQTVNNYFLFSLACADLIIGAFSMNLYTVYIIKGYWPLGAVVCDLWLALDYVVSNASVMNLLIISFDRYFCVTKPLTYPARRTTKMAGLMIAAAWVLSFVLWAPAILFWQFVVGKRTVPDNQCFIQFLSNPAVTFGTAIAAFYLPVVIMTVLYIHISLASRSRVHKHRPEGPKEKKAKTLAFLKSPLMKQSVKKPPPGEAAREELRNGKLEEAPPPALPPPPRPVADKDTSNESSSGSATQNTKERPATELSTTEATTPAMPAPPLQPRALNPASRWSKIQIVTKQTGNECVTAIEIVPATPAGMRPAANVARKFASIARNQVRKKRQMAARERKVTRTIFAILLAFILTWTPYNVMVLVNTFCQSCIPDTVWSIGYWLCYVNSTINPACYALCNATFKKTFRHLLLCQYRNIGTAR

SMILES | cell count [1] | inhibition [1] | inhibition of aggregation [2] | nuclei count [2] | inhibition [3] | nuclei count [3] | fluorescence slope [4] | NADPH fluorescence slope [5] | fluorescence slope [6] | inhibition [7] | inhibition [8]
CC(C)(C)c1cc(C(=S)N2CCN(CCO)CC2)cc(C(C)(C)C)c1O | 667 | -1.4% (inactive) | 10.4% (inactive) | 105% | -150% (inactive) | 128% | -0.534 (inactive) | -4.4e-05 (inactive) | 0.00566 (inactive) | 24.4% (inactive) | 29.9% (inactive)
Clc1cccc(-c2nn3c(Cn4cnc5ccccc54)nnc3s2)c1 | 581 | 4.7% (inactive) | -6.1% (inactive) | 113% | -92.1% (inactive) | 130% | -0.432 (inactive) | -0.000274 (inactive) | 0.00396 (inactive) | 18.7% (inactive) | 21.6% (inactive)
O=S(=O)(CCOc1ccccc1)c1nc2ccccc2[nH]1 | 332 | -11.8% (inactive) | -12.8% (inactive) | 99.9% | -77.3% (inactive) | 106% | -0.566 (inactive) | -9e-05 (inactive) | 0.00411 (inactive) | 19.7% (inactive) | 13.7% (inactive)
Cc1ccc(NC(=O)c2ccc(NS(=O)(=O)c3c(C)noc3C)cc2)cc1C | 319 | -15.8% (inactive) | -9.9% (inactive) | 94.1% | -49.9% (inactive) | 110% | -0.48 (inactive) | -0.000226 (inactive) | 0.00475 (inactive) | 6.15% (inactive) | 9.64% (inactive)
O=C(c1ccccc1)c1ccc2nc[nH]c2c1 | 762 | -1.2% (inactive) | -14.8% (inactive) | 94.7% | -48.9% (inactive) | 128% | -0.571 (inactive) | -3.1e-05 (inactive) | 0.00464 (inactive) | -13.6% (inactive) | -34.9% (inactive)
Cn1c(=O)[nH]c(=O)c2c1nc(N1CCNCC1)n2Cc1cccc2ccccc12 | 387 | 1.1% (inactive) | 13.1% (inactive) | 99.6% | -83.1% (inactive) | 106% | -0.59 (inactive) | -5.5e-05 (inactive) | 0.00615 (inactive) | 13.2% (inactive) | 28.8% (inactive)
CC(Sc1nnc(-c2cc3ccccc3o2)n1-c1ccccc1)C(=O)O (centres undefined) | 613 | 0.8% (inactive) | 14.7% (inactive) | 105% | -223% (inactive) | 108% | -0.585 (inactive) | -5.2e-05 (inactive) | 0.00554 (inactive) | 21.2% (inactive) | 39.8% (inactive)
O=C1CSC(c2cn(-c3ccccc3)nc2-c2cccs2)N1CC1CCCO1 (centres undefined) | 453 | -2.6% (inactive) | 10.2% (inactive) | 101% | -83.2% (inactive) | 117% | -0.534 (inactive) | -3e-05 (inactive) | 0.00528 (inactive) | 18.7% (inactive) | 26.5% (inactive)
COCn1c(COc2ccccc2)nc2ccccc21 | 478 | 9.6% (inactive) | -10.6% (inactive) | 114% | 29% (inactive) | 123% | -0.248 (inactive) | -1.5e-05 (inactive) | 0.00599 (inactive) | -20.6% (inactive) | -112% (inactive)
COc1ccc(OC)c(S(=O)(=O)Nc2ccc(C(N)=O)cc2)c1 | 684 | -2.6% (inactive) | -13.7% (inactive) | 107% | -57% (inactive) | 113% | -0.519 (inactive) | -0.000185 (inactive) | 0.00432 (inactive) | 18.4% (inactive) | 23.9% (inactive)
COc1ccc(CCNS(=O)(=O)c2ccc3c(c2)OCCO3)cc1 | 361 | 4.2% (inactive) | 2.3% (inactive) | 102% | 33.5% (inactive) | 106% | -0.466 (inactive) | -3.5e-05 (inactive) | 0.00491 (inactive) | 14.6% (inactive) | 16.5% (inactive)
Cn1cc(C(=O)NC2CCCCCCC2)c(=O)c2cc(S(=O)(=O)N3CCCC3)ccc21 | 614 | 3.5% (inactive) | 8.6% (inactive) | 109% | -3.4% (inactive) | 106% | -0.319 (inactive) | -4.1e-05 (inactive) | 0.00744 (inactive) | 10.2% (inactive) | 24.5% (inactive)
Cn1c(NCc2cccc(Br)c2)nc2ccccc21 | 337 | -4.7% (inactive) | 3% (inactive) | 103% | -6.9% (inactive) | 139% | -0.528 (inactive) | -2.6e-05 (inactive) | 0.00491 (inactive) | 8.28% (inactive) | 14.2% (inactive)
COc1ccc(OC)c(C2=NOC(C(=O)Nc3cccnc3)C2)c1 (centres undefined) | 738 | -14.3% (inactive) | -1.9% (inactive) | 100% | -31.9% (inactive) | 93% | -0.561 (inactive) | 5.2e-07 (inactive) | 0.00522 (inactive) | 4.03% (inactive) | 2.04% (inactive)
CCn1c(=N)n(CC(O)COc2cccc(C)c2)c2ccccc21 (centres undefined) | 289 | -4.7% (inactive) | -15.2% (inactive) | 94.9% | -9.5% (inactive) | 112% | -0.517 (inactive) | 4.3e-05 (inactive) | 0.00395 (inactive) | -0.649% (inactive) | -11.2% (inactive)
CCOC(=O)C1CCN(c2c(NCCCN(CC)c3ccccc3)c(=O)c2=O)CC1 | 266 | 5.2% (inactive) | 8.3% (inactive) | 97.6% | -20.2% (inactive) | 95.4% | -0.43 (inactive) | -0.000398 (inactive) | 0.00476 (inactive) | 2.28% (inactive) | 9.33% (inactive)
COc1ccc(N(CC(=O)N2CCN(Cc3ccc4c(c3)OCO4)CC2)S(C)(=O)=O)cc1OC | 359 | 5% (inactive) | 2.1% (inactive) | 120% | -52.6% (inactive) | 112% | -0.538 (inactive) | -1.7e-05 (inactive) | 0.00506 (inactive) | 21.2% (inactive) | 20.2% (inactive)
CC(=O)c1cccc(NC(=O)c2ccc(NS(C)(=O)=O)cc2)c1 | 486 | -8.9% (inactive) | 9% (inactive) | 94.4% | 32.6% (inactive) | 98.5% | -0.444 (inactive) | -5.1e-05 (inactive) | 0.00538 (inactive) | 12.2% (inactive) | 15.9% (inactive)
COC(=O)c1cc(Oc2ccc(C(=O)OC)cc2N)cc(C(=O)OC)c1 | 278 | -12.5% (inactive) | 1% (inactive) | 106% | -19% (inactive) | 108% | -0.467 (inactive) | -0.000384 (inactive) | 0.00407 (inactive) | -3.38% (inactive) | 8.08% (inactive)
